The source made the active and inactive calls. No cut-off for these calls is given here.
Assays:
Mus musculus [1] = test: Antiinflammatory activity in CD-1 mouse assessed as reduction in zymosan-induced LTC4 formation in peritoneal cavity at 10 mg/kg, ip preincubated for 30 mins followed by zymosan addition measured after 30 mins by ELISA; assay type: functional, organism-based
How it was run: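 CD-1 male mice (6-8 weeks), n=6 per group, given 10 mg/kg i.p. in 2% DMSO/saline vehicle 30 min before i.p. zymosan (500 µL of 2 mg/mL suspension). Peritoneal cavity washed with 3 ml PBS 30 min after zymosan; LTC4 measured in exudate. One-way ANOVA with Bonferroni test.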

Mus musculus [2] = test: Antiinflammatory activity in zymosan induced CD-1 mouse model of inflammation assessed as reduction in leukocyte recruitment in air pouch at 10 mg/kg, ip preincubated for 30 mins followed by zymosan challenge and measured after 4 hrs by trypan blue staining-based burker's chamber method; assay type: functional, organism-based
How it was run: (§1)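 Air pouch formed by s.c. injection of 2.5 mL sterile air in CD-1 mice; on day 6, 10 mg/kg i.p. (2% DMSO/saline) given 30 min before 1 ml 1% w/v zymosan into the pouch. After 4 h, exudate collected with 1 ml saline and centrifuged; leukocytes counted in Burker chamber; LTB4 in supernatant by ELISA (ng/mL). n=6 mice per group.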

Mus musculus [3] = test: Antiinflammatory activity in zymosan induced CD-1 mouse model of inflammation assessed as reduction in LTB4 levels in air pouch at 10 mg/kg, ip preincubated for 30 mins followed by zymosan challenge and measured after 4 hrs by ELISA; assay type: functional, organism-based; how it was run: as §1
Prostaglandin E synthase = molecular target: T1, Prostaglandin E synthase (Homo sapiens, UniProt O14684); test: Inhibition of mPGES-1 isolated from microsomes of interleukin-1 beta-stimulated human A549 cells using PGH2 as substrate preincubated for 15 mins followed by substrate addition measured after 1 min by RP-HPLC analysis
T1 sequence (O14684 whole entry): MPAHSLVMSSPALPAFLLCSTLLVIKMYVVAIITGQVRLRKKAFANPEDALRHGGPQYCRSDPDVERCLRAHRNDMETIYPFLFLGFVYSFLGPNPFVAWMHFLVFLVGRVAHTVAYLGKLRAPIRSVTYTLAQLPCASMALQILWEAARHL
How it was run: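 Microsomes from A549 cells treated with IL-1β (1 ng/ml, 72 h), diluted in 0.1 M potassium phosphate pH 7.4 with 2.5 mM glutathione. Pre-incubated 15 min with compound or DMSO, then 20 µM PGH2 (final) for 1 min at 4 °C. IC50 from 4-5 concentrations.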

- IC50 (Prostaglandin E synthase): 2400 nM
SMILES: CC(c1cc2ccccc2s1)N(O)C(N)=O (centres undefined) [ZILEUTON]
- Activity (Mus musculus [1]): Active
- Activity (Mus musculus [2]): Active
- Activity (Mus musculus [3]): Active

Reference: ChEMBL document CHEMBL4270576, “Discovery of a benzenesulfonamide-based dual inhibitor of microsomal prostaglandin E2 synthase-1 and 5-lipoxygenase that favorably modulates lipid mediator biosynthesis in inflammation” (Eur J Med Chem, 2018)
